Where a chain is given by its changes, count along the chain named. Entries after “also recorded” stand apart in the source; their conditions may differ.
Legend:
dorsal horn neurons = assay: Spinal cord slice electrophysiology; format: cell-based, rat; conditions: for increase in eEPSC amplitude from baseline: reversal of the ADO tone; for sEPSC frequency and amplitude: nerve-injured rats, superfusion, reversed by DPCPX, n=8
In short: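 Parasagittal lumbar cord slices (340 μm) from PNL and sham Sprague-Dawley rats, 9-15 weeks, cut in ice-cold sucrose ACSF and superfused at 2 ml/min, 34°C. Whole-cell voltage clamp at −70 mV in lamina I-II neurons; Cs-based internal with QX-314. eEPSCs evoked by dorsal root stimulation (C and A fibre) with gabazine 10 μM and strychnine 0.5 μM. Test compound superfused after stable baseline, then 1 μM DPCPX.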

mutant A1R [1] = target: T1, mutant A1R (Homo sapiens, UniProt P30542, S246A); format: binding; conditions: S246^6.47A
T1 sequence (P30542 1-326 S246A): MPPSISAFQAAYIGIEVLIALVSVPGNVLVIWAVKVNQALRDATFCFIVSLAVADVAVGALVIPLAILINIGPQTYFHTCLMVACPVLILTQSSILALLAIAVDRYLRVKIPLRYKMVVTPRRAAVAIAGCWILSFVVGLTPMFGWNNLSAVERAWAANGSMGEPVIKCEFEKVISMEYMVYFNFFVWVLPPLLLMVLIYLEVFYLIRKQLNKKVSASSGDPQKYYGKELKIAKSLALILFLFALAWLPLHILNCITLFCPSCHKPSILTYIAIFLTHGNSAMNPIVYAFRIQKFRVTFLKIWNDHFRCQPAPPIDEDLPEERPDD

mutant A1R [2] = format: binding, human; conditions: bulkier side chains at position 7.44 (G279^7.44)
mutant A1R [3] = target: T2, mutant A1R (Homo sapiens, UniProt P30542, M283V); format: binding; conditions: M283^7.48V
T2 sequence (P30542 1-326 M283V): T1 sequence (P30542 1-326 S246A) with A246S, M283V

mutant A1R [4] = target: T3, mutant A1R (Homo sapiens, UniProt P30542, L276A); format: binding; conditions: L276^7.41A
T3 sequence (P30542 1-326 L276A): T1 sequence (P30542 1-326 S246A) with A246S, L276A

mutant A1R [5] = target: T4, mutant A1R (Homo sapiens, UniProt P30542, F275V); format: binding; conditions: F275^7.40V
T4 sequence (P30542 1-326 F275V): T1 sequence (P30542 1-326 S246A) with A246S, F275V

mutant A1R [6] = target: T5, mutant A1R (Homo sapiens, UniProt P30542, L242A/L245A); format: binding; conditions: alanine mutation of both L242^6.43 and L245^6.46
T5 sequence (P30542 1-326 L242A/L245A): T1 sequence (P30542 1-326 S246A) with L242A, L245A, A246S

[7] = target: T6, A1R alone reconstituted in rHDL (Homo sapiens, UniProt P30542); assay: [3H]DPCPX dissociation at A1R-rHDL particles, absence of G protein; format: binding; conditions: 30 μM MIPS521, SLV320 isotopic dilution
T6 sequence (P30542 1-326): T1 sequence (P30542 1-326 S246A) with A246S
In short: (§1)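 Purified A1R reconstituted into MSP1D1 nanodiscs (POPC:POPG 3:2; molar ratio 1:10:800) for 1 h at 4°C, then Bio-beads overnight; empty discs removed on anti-Flag resin. Particles ± Gi2 heterotrimer (1:50 molar) were equilibrated 1 h with 2 nM [3H]DPCPX ± 30 μM test compound. Dissociation started with excess SLV320, filtered on GF/C and counted. Fitted to mono-exponential decay; n = 3-5, duplicate.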

nerve-injured rats [8] = assay: Conditioned place preference; format: in vivo, rat; conditions: intrathecal; for time spent in the drug paired chamber: nerve-injured rats, n=8
In short: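 Male and female Sprague-Dawley rats, 10-16 weeks, with partial sciatic nerve ligation and lumbar intrathecal catheters. Three-chamber box; pre-conditioning began 10 days post-surgery, excluding rats spending >80% of time in one chamber. Vehicle (DMSO/saline 60:40 or saline) was paired with one chamber in the morning and intrathecal drug with the opposite chamber 4 h later, counterbalanced. Rats were recorded 15 min with free access 20 h later; n = 8/group; morphine positive control.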

rat atrial beat rate = assay: Isolated rat atrial experiments; conditions: isolated rat atria, concentration-response
[9] = target: A1R-rHDL particles with Gi2 heterotrimeric protein (Homo sapiens, UniProt P30542); assay: [3H]DPCPX dissociation at A1R-rHDL particles with saturating Gi2; format: binding; conditions: 30 μM MIPS521; saturating concentration of Gi2; SLV320 isotopic dilution
In short: as §1

rats = assay: Rotarod; format: in vivo, rat
[10] = Stability in human plasma; format: in vitro ADME
nerve-injured rats [11] = format: in vivo, rat; conditions: intrathecal
In short: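 Sciatic nerve partially ligated (one third to one half) under isoflurane; allodynia confirmed at day 14. Intrathecal catheters placed at day 12 in male and female Sprague-Dawley rats, 9-14 weeks. After baseline, blinded 10 μL dose (DMSO/saline 60:40) plus 25 μL saline flush. Von Frey filaments 0.52-14.8 g, up-down method, over a time course, including 1 h post-dose. n = 8-10; catheter placement checked with lignocaine.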

[12] = target: T7, human A1R expressed in CHO cells (Homo sapiens, UniProt P30542); format: cell-based
T7 sequence (P30542 1-326): T1 sequence (P30542 1-326 S246A) with A246S
In short: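 FlpIN-CHO cells stably expressing WT A1R, grown in DMEM with 20 mM HEPES, 5% FBS and hygromycin B; seeded at 20,000 cells/well overnight. At 37°C in HEPES-buffered saline with rolipram, pH 7.45: 30 min preincubation, 10 min test compound, then 3 μM forskolin ± increasing ADO for 30 min. Stopped with ice-cold ethanol; cAMP expressed as % of forskolin response.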

Stability in rat plasma = format: in vitro ADME
[13] = intrathecal, compared to vehicle controls, n=3-4
[14] = operational model, ADO, 3 μM forskolin

Sequence of A1R-rHDL particles with Gi2 heterotrimeric protein (P62873 whole entry): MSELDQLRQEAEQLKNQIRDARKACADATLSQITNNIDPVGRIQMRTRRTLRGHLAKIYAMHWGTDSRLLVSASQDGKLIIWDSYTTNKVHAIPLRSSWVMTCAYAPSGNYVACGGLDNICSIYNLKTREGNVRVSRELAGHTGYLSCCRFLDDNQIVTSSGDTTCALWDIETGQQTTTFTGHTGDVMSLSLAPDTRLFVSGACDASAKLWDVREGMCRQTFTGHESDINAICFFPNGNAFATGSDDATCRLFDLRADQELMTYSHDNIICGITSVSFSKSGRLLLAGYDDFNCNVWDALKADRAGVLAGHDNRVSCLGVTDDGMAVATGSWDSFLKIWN
Sequence of A1R-rHDL particles with Gi2 heterotrimeric protein (P59768 2-68, further chain): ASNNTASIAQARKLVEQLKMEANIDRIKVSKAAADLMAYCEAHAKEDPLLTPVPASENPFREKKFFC
Sequence of A1R-rHDL particles with Gi2 heterotrimeric protein (P04899 2-355, further chain): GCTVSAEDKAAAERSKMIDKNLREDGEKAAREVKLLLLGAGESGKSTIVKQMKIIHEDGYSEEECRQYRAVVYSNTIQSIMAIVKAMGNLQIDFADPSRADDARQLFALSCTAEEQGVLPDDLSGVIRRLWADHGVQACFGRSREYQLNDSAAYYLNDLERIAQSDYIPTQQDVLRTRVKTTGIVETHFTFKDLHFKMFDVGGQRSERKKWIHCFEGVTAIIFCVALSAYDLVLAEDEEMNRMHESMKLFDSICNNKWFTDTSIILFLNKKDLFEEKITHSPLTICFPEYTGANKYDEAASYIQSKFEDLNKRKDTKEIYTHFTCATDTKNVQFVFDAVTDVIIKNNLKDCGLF
Sequence of A1R-rHDL particles with Gi2 heterotrimeric protein (P30542 whole entry): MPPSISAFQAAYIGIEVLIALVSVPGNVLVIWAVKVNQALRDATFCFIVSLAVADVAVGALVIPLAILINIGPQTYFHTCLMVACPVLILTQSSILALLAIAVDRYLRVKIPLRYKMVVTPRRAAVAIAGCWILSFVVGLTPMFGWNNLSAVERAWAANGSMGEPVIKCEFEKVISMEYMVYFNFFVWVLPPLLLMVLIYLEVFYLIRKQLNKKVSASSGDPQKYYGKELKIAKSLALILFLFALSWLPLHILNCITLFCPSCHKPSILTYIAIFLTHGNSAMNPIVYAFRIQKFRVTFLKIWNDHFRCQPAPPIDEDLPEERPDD

Q: Which “increase in eEPSC amplitude from baseline” value (dorsal horn neurons; nerve-injured animals) does the source give for `CCCn1c(=O)c2[nH]c(C3CCCC3)nc2n(CCC)c1=O` [DPCPX, reference compound] here?
A: Its value is 19.7 ± 6.1%.

Q: And the “increase in eEPSC amplitude from baseline” value (dorsal horn neurons; sham controls)?
A: The value was 7.89 ± 2.7%.

Q: For `Nc1scc(-c2cc(C(F)(F)F)cc(C(F)(F)F)c2)c1C(=O)c1ccc(Cl)cc1` [MIPS521], which “change in PAM affinity (pKB) vs wild type” value (shortened to “change in PAM affinity (pKB)”) (mutant A1R [1]) is on record?
A: The value was “significant decrease in both PAM affinity and cooperativity”.

Q: What about the “change in binding cooperativity (log α) with NECA vs wild type” value (from here on “change in binding cooperativity (log α)”) (mutant A1R [1]) of the same compound?
A: The value was “significant decrease in both PAM affinity and cooperativity”.

Q: What about the “change in PAM affinity (pKB)” value (mutant A1R [2]) of the same compound?
A: The value was “significant loss of both modulator affinity and cooperativity”.

Q: And the “change in binding cooperativity (log α)” value (mutant A1R [2])?
A: The value was “significant loss of both modulator affinity and cooperativity”.

Q: And the “change in PAM affinity (pKB)” value (mutant A1R [3])?
A: The value was “significantly reduced the affinity”.

Q: What about the “change in PAM affinity (pKB)” value (mutant A1R [4]) of the same compound?
A: The value was “significantly decreased MIPS521 affinity”.

Q: What about the “change in PAM affinity (pKB)” value (mutant A1R [5]) of the same compound?
A: The value was “decrease in affinity”.

Q: What about the “change in PAM affinity (pKB)” value (mutant A1R [6]) of the same compound?
A: Its value is “no effect on affinity”.

Q: What about the “change in binding cooperativity (log α)” value (mutant A1R [6]) of the same compound?
A: Its value is “significant decrease in PAM cooperativity”.

Q: What about the “effect on dissociation of pre-equilibrated [3H]DPCPX” value [7] of the same compound?
A: The value was “no effect”.

Q: What about the “time spent in the drug paired chamber” value (nerve-injured rats [8]; 10 μg) of the same compound?
A: The value was “increased the time nerve-injured rats spent in the drug paired chamber”.

Q: What about the spontaneous pain (nerve-injured rats [8]; lower dose than VCP171 (10 μg)) of the same compound?
A: Its spontaneous pain is “significantly reduced spontaneous pain”.

Q: And the “effect on rat atrial beat rate” value (rat atrial beat rate)?
A: Its value is “minimal effect”.

Q: And the “effect on dissociation of pre-equilibrated [3H]DPCPX” value [9]?
A: The value was “even more profound retardation”.

Q: What about the “rotarod latency to fall / motor function” value (rats; [13]) of the same compound?
A: The value was “neither MIPS521 nor VCP171 affected motor function; also recorded: not significantly different to vehicle controls”.

Q: And the stability in plasma ([10]; 4-hour incubation period)?
A: Its stability in plasma is “stable”.

Q: What about the “mechanical hyperalgesia (paw withdrawal threshold)” value (nerve-injured rats [11]; compared with VCP171) of the same compound?
A: Its value is “reversed the mechanical hyperalgesia at lower concentrations than VCP171”.

Q: What about the “affinity for the A1R allosteric site, pKB” value ([12]; operational model of allosterism and agonism, ADO, 3 μM forskolin, n=3) of the same compound?
A: The value was 4.95 ± 0.40.

Q: What about the “positive cooperativity with ADO, Log αβ” value [12, 14] of the same compound?
A: The value was 1.81 ± 0.53.

Q: What about the “direct allosteric agonism / signaling efficacy, Log τB” value ([12]; operational model, recombinant CHO cells) of the same compound?
A: The value was 0.96 ± 0.34.

Q: And the stability in plasma (Stability in rat plasma; 4-hour incubation period)?
A: The stability in plasma was “stable”.

Q: And the “sEPSC frequency and amplitude” value (dorsal horn neurons)?
A: The value was “reduced”.

Q: And the “pEC50 for reducing eEPSCs” value (dorsal horn neurons; spinal cord from nerve-injured animals, n=4-12)?
A: Its value is 6.9 ± 0.4.

Q: What does the source list for `Nc1scc(-c2cccc(C(F)(F)F)c2)c1C(=O)c1ccccc1` [VCP171, (2-amino-4-(3-(trifluoromethyl)phenyl)thiophen-3-yl)(phenyl)methanone]?
A: spontaneous pain (nerve-injured rats [8]; 30 μg (highest dose)): reduced spontaneous pain; time spent in the drug paired chamber (nerve-injured rats [8]; 30 μg): increased the time nerve-injured rats spent in the drug paired chamber; rotarod latency to fall / motor function (rats; both, Sprague Dawley, rat, in vivo): neither MIPS521 nor VCP171 affected motor function; rotarod latency to fall / motor function (rats; rat, in vivo): not significantly different to vehicle controls; time stable in plasma [10]: at least 4 h; allodynia (paw withdrawal threshold) (nerve-injured rats [11]; 30 μg): small reduction of allodynia; paw withdrawal threshold (nerve-injured rats [11]; 1-10 μg): no effect; Kb [12]: 3.16 µM; positive cooperativity with ADO, Log αβ [12, 14]: 0.76 ± 0.25; time stable in plasma (Stability in rat plasma): at least 4 h; sEPSC frequency and amplitude (dorsal horn neurons): reduced

Q: What does the source list for `CN1CC[C@]23c4c5ccc(O)c4O[C@H]2[C@@H](O)C=C[C@H]3[C@H]1C5` [morphine, reference compound]?
A: time spent in the drug paired chamber (nerve-injured rats [8]; 10 μg): increased the time nerve-injured rats spent in the drug paired chamber; rotarod latency to fall / motor function (rats; [13]): reduces rotarod latency to fall

— PMC8711093 (Nature, 2021)
